These results are taken from ChEMBL document CHEMBL5653631, “A Potent and Selective ULK1 Inhibitor Suppresses Autophagy and Sensitizes Cancer Cells to Nutrient Stress” (iScience, 2018).

For assay [1], the target named is Serine/threonine-protein kinase PRP4 homolog (Homo sapiens) (UniProt Q13523). As to the kind of experiment: Inhibition of human recombinant PRP4 at 15 nM in presence of ATP by radiometric assay relative to control.
Assay [2] deals with RAC-gamma serine/threonine-protein kinase (Homo sapiens) (UniProt Q9Y243). As to the kind of experiment: Inhibition of human recombinant AKT3 at 15 nM related to control ULK1.
Assay [3] has as its target Ephrin type-A receptor 5 (Homo sapiens) (UniProt P54756). The experiment in a line: Inhibition of human recombinant EphA5 at 15 nM related to control ULK1.
In assay [4] the target is Serine/threonine-protein kinase MRCK alpha (Homo sapiens) (UniProt Q5VT25). The experiment in a line: Inhibition of human recombinant MRCKa at 15 nM related to control ULK1.
The target of assay [5] is Serine/threonine-protein kinase 4 (MST1/STK4) (Homo sapiens) (UniProt Q13043). The experiment in a line: Inhibition of human recombinant MST1 at 15 nM in presence of ATP by radiometric assay relative to control.
The target of assay [6] is T1, G protein-coupled receptor kinase 3 (Homo sapiens) (UniProt P35626).
T1 sequence (whole entry): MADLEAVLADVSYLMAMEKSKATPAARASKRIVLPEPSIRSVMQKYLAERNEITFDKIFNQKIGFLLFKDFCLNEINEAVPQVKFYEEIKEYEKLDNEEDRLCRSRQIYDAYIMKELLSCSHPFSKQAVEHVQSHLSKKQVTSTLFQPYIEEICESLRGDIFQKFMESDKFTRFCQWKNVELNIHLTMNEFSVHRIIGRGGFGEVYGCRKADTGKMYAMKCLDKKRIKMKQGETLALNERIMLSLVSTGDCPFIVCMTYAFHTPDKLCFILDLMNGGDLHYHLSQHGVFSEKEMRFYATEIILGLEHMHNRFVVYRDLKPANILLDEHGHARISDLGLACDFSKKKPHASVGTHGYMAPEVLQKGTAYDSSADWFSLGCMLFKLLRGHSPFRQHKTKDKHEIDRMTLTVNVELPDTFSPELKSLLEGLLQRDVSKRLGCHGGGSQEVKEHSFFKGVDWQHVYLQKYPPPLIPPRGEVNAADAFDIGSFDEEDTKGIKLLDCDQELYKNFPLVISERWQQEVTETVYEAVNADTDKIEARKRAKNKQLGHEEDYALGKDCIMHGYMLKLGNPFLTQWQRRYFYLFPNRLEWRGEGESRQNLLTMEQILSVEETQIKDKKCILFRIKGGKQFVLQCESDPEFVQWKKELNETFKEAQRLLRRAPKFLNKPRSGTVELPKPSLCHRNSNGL
The experiment in a line: Inhibition of human recombinant BARK2 at 40 nM in presence of ATP by radiometric assay relative to control. In short, it runs like this: (§1)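 Part of a radiometric in vitro activity panel of 327 recombinant human kinases. Each kinase was tested in duplicate at one inhibitor concentration. Activity remaining was expressed as a percentage of the vehicle control, and percent inhibition was taken as 100 minus that value.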

Assay [7] addresses Casein kinase II subunit alpha (Homo sapiens) (UniProt P68400). The experiment in a line: Inhibition of human recombinant CK2a1 at 40 nM in presence of ATP by radiometric assay relative to control.
Assay [8] deals with Death-associated protein kinase 1 (Homo sapiens) (UniProt P53355). The experiment in a line: Inhibition of human recombinant DAPK1 at 40 nM in presence of ATP by radiometric assay relative to control.
Assay [9] concerns the target Focal adhesion kinase 1 (Homo sapiens) (UniProt Q05397). As to the kind of experiment: Inhibition of human recombinant FAK at 40 nM in presence of ATP by radiometric assay relative to control.
Assay [10] concerns the target Vascular endothelial growth factor receptor 1 (Homo sapiens) (UniProt P17948). As to the kind of experiment: Inhibition of human recombinant FLT1 at 40 nM in presence of ATP by radiometric assay relative to control.
In assay [11] the target is Tyrosine-protein kinase SYK (Homo sapiens) (UniProt P43405). The experiment in a line: Inhibition of human recombinant SYK at 40 nM in presence of ATP by radiometric assay relative to control.
The target of assay [12] is Mitogen-activated protein kinase kinase kinase 9 (Homo sapiens) (UniProt P80192). As to the kind of experiment: Inhibition of human recombinant MLK1 at 40 nM related to control ULK1.
The target of assay [13] is Tyrosine-protein kinase Blk (Homo sapiens) (UniProt P51451). The experiment in a line: Inhibition of human recombinant BLK at 500 nM in presence of ATP by radiometric assay relative to control. The gist of the method: as §1
The target in assay [14] is Cyclin-dependent kinase 18 (Homo sapiens) (UniProt Q07002). The experiment in a line: Inhibition of human recombinant PCTAIRE3 at 500 nM in presence of ATP by radiometric assay relative to control.
For assay [15], the target named is Ribosomal protein S6 kinase alpha-3 (Homo sapiens) (UniProt P51812). As to the kind of experiment: Inhibition of human recombinant RSK2 at 500 nM in presence of ATP by radiometric assay relative to control.
For assay [16], the target named is T2, Serine/threonine-protein kinase TBK1 (Homo sapiens) (UniProt Q9UHD2).
T2 sequence (whole entry): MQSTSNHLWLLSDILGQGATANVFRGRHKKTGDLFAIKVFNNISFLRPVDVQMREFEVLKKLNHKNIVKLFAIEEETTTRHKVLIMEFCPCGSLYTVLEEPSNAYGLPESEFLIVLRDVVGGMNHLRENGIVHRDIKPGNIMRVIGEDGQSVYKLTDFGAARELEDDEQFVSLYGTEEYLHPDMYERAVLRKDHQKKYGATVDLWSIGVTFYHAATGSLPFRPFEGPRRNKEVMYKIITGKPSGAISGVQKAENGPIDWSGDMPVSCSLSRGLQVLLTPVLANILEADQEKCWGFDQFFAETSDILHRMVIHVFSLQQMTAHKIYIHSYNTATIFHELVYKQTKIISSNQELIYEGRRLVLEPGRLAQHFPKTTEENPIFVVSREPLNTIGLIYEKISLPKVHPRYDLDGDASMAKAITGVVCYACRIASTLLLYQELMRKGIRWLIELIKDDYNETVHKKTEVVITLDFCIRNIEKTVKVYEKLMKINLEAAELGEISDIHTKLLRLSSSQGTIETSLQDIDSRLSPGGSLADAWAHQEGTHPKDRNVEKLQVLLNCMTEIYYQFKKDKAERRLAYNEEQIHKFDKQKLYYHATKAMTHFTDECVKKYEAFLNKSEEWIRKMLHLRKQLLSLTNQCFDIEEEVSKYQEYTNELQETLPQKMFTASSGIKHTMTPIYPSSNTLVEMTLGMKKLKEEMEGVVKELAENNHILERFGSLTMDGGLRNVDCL
As to the kind of experiment: Inhibition of human recombinant TBK1 at 500 nM in presence of ATP by radiometric assay relative to control.

Assay [17] concerns the target Serine/threonine-protein kinase WNK1 (Homo sapiens) (UniProt Q9H4A3). The experiment in a line: Inhibition of human recombinant Wnk1 at 500 nM in presence of ATP by radiometric assay relative to control.
Assay [18] is filed under the species Homo sapiens. The experiment in a line: Inhibition of human recombinant ABL at 500 nM related to control ULK1.

Serine/threonine-protein kinase WNK1 (Homo sapiens), sequence (Q9H4A3 whole entry, looked up): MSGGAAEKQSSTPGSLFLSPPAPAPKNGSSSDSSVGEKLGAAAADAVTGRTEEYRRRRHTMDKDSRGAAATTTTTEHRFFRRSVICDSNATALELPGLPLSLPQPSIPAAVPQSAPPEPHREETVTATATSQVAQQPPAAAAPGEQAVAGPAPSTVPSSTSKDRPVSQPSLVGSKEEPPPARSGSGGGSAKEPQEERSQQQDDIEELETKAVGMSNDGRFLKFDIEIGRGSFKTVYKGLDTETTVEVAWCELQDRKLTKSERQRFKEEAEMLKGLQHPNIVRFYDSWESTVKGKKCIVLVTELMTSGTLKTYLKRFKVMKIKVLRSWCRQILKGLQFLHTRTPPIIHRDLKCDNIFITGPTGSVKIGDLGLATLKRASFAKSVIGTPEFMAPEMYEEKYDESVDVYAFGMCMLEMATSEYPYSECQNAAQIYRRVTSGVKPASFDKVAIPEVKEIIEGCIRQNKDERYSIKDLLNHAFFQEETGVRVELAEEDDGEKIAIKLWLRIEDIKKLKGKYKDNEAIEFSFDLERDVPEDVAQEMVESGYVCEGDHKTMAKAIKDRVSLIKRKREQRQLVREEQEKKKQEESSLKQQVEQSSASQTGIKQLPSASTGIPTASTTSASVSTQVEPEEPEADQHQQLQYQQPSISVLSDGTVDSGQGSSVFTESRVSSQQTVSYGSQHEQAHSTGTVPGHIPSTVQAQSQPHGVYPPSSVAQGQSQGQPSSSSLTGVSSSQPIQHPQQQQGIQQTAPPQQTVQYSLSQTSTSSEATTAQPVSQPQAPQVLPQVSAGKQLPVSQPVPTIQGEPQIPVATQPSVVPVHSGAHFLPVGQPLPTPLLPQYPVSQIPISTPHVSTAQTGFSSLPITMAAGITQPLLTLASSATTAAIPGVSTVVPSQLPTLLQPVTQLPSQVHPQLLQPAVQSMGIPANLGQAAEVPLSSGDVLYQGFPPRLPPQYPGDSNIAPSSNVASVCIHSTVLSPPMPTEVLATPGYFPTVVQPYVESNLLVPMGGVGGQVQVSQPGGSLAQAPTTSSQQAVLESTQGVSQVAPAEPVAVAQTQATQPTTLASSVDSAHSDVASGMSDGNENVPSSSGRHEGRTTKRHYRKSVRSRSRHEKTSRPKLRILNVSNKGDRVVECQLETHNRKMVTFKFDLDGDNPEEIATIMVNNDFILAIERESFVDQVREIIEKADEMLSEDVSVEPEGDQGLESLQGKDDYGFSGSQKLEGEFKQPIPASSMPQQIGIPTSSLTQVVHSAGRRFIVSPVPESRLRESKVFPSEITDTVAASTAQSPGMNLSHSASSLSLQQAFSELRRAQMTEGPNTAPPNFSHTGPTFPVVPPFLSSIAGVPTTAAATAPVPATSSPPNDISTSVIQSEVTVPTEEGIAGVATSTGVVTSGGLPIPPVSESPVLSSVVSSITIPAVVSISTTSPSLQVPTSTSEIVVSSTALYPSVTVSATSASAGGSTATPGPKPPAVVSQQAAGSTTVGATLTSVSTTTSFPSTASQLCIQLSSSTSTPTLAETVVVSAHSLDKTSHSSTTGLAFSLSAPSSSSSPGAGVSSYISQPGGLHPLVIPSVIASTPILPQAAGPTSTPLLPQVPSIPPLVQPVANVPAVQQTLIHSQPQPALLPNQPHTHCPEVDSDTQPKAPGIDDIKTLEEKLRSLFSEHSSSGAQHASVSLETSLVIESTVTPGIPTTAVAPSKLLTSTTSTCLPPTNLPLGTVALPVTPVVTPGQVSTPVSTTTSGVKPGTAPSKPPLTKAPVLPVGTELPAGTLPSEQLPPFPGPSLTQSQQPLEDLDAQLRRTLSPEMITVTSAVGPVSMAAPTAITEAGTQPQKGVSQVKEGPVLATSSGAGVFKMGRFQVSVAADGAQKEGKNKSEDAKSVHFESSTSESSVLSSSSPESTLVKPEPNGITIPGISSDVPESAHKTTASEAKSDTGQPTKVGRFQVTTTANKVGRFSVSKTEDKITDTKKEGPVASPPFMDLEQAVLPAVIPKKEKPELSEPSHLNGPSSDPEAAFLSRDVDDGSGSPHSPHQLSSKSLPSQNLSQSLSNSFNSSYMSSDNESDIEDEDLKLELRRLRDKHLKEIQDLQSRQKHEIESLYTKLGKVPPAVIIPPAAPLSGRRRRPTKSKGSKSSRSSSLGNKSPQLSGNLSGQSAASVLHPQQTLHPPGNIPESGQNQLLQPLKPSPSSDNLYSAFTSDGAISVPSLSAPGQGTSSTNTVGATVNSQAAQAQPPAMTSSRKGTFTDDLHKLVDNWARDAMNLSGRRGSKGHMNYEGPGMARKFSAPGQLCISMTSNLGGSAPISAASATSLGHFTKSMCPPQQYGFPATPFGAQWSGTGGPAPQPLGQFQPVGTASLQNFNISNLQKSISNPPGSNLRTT
Mitogen-activated protein kinase kinase kinase 9 (Homo sapiens), sequence (P80192 whole entry, looked up): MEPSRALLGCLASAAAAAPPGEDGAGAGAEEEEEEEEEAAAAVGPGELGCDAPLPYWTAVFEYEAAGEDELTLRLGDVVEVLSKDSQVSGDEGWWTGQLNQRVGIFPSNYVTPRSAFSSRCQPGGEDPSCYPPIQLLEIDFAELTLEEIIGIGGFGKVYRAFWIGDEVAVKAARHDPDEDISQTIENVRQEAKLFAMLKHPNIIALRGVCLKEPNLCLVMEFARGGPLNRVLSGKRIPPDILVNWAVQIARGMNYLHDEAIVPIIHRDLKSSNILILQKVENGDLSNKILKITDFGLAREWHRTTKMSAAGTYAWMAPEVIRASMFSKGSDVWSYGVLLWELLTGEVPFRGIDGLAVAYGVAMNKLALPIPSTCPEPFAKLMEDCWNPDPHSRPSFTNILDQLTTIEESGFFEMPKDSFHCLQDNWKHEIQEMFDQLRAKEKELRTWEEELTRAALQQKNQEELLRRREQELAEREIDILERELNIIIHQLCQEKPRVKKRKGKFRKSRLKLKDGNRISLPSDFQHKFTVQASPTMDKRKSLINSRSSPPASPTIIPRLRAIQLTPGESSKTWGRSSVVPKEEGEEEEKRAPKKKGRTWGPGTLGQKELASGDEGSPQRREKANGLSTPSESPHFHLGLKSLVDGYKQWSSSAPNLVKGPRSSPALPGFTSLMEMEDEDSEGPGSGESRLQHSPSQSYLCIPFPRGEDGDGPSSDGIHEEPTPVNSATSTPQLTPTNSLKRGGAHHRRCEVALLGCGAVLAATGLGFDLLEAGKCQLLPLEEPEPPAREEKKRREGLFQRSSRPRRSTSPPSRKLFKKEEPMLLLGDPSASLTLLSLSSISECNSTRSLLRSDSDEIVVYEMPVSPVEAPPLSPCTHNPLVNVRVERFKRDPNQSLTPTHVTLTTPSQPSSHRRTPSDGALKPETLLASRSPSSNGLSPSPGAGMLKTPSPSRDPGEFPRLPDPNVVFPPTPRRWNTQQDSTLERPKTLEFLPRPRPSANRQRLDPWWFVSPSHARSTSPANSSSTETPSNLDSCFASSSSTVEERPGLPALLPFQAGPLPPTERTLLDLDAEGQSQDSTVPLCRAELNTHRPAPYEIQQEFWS
Serine/threonine-protein kinase 4 (MST1/STK4) (Homo sapiens), sequence (Q13043 whole entry, looked up): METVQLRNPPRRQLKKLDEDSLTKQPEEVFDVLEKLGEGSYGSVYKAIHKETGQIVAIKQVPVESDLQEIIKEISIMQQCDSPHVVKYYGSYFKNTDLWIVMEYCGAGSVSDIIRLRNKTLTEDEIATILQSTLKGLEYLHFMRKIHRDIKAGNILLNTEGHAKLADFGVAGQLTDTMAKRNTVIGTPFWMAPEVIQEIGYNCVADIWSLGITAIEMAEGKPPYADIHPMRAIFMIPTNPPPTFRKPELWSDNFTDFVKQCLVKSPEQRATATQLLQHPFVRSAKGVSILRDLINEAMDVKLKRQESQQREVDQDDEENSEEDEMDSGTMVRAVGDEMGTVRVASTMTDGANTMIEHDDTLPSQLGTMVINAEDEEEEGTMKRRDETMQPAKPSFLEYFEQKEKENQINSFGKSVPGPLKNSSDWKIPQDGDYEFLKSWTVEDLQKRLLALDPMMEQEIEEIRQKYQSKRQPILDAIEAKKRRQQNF
Ephrin type-A receptor 5 (Homo sapiens), sequence (P54756 whole entry): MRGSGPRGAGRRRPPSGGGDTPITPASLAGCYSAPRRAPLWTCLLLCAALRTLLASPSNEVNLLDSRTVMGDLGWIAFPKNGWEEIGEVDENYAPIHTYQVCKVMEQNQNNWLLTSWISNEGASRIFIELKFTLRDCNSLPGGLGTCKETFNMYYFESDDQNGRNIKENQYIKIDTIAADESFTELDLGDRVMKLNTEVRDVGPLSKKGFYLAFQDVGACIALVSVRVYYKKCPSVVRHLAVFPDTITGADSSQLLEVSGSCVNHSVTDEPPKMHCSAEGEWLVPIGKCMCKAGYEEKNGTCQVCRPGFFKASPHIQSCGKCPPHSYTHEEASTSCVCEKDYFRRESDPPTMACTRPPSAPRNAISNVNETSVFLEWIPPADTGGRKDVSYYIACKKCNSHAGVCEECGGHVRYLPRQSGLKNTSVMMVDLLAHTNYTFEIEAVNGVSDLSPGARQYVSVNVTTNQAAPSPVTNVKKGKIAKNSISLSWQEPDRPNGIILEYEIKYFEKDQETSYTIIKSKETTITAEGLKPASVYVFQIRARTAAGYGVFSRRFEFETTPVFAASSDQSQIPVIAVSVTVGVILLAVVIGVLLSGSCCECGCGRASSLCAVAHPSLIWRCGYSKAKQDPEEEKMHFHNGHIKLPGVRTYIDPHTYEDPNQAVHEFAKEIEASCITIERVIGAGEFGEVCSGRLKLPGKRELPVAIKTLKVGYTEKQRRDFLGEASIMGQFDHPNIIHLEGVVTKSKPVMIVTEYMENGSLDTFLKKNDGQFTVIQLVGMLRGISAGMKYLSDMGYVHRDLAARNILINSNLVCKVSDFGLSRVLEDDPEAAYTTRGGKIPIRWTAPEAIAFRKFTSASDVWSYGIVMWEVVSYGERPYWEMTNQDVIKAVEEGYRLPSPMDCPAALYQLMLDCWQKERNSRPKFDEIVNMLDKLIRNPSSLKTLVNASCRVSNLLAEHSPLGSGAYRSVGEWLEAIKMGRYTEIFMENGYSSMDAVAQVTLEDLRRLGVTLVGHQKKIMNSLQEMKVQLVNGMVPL

`CC(C)[C@H](NC(=O)c1cc(-c2cnn3cc(-c4ccc(OCCN5CCCCC5)cc4)cnc23)cs1)C(F)(F)F`: the inhibition in assay [1] came out at 6%; in assay [5] it was 3%. In addition, the fold change (FC) turned out to be 0.09 in assay [2], 0 in assay [3] and 0.13 in assay [4].
`O=C(N[C@@H](C1CC1)C(F)(F)F)c1cc(-c2cnn3cc(-c4ccc(F)cc4)cnc23)cs1`: the inhibition in assay [6] is 7%; in assay [7], 7%; in assay [8], 0%; in assay [9], 0%; in [10] it was 18%; in assay [11], 0%. Besides, the fold change (FC) in assay [12] came to 0.1.
For `CNC(=O)c1ccccc1Oc1nc(Nc2cc(OC)c(OC)c(OC)c2)ncc1Br`, the inhibition turned out to be 29% in assay [13]; 20% in assay [14]; 37% in [15]; 0% in assay [16]; 0% in assay [17]. Moreover, the fold change (FC) in [18] is 0.19.

A word on the inhibition: it is the change of the read-out against control, counted positive when it falls.
